# Results: ChEMBL document CHEMBL1156940, “Modified cap group suberoylanilide hydroxamic acid histone deacetylase inhibitor derivatives reveal improved selective antileukemic activity” (J Med Chem, 2010)
# Calls of active or inactive are those of the source. The rule behind the calls is not given here.
# Tests used:
# [1] = test system: SK-BR-3; assay: Antiproliferative activity against human SK-BR-3 cells after 48 hrs by cell titer-glo assay; type: functional, cell-based; details: SK-BR-3, 48 h
# [2] = test system: HT-29; assay: Antiproliferative activity against human HT-29 cells after 48 hrs by cell titer-glo assay; type: functional, cell-based; details: HT-29, 48 h
# [3] = test system: U-937; assay: Antiproliferative activity against human U937 cells after 48 hrs by cell titer-glo assay; type: functional, cell-based; details: U-937, 48 h
# Procedure, shortened: (§1)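 Cells kept in RPMI-1640 with 10% FBS at 37 °C, 5% CO2. 10^4 suspension cells were plated immediately before dosing. Compounds were added at 0.1–100 µM, final 1% DMSO, with DMSO vehicle control, and incubated 48 h. CellTiter-Glo luminescence was read. EC50 is the dose reducing luminescence to 50% of untreated cultures.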
# [4] = test system: Jurkat; assay: Antiproliferative activity against human Jurkat JA16 cells after 48 hrs by cell titer-glo assay; type: functional, cell-based
# [5] = test system: HL-60; assay: Antiproliferative activity against human HL60 cells after 48 hrs by cell titer-glo assay; type: functional, cell-based; details: HL-60, 48 h
# [6] = test system: K562; assay: Antiproliferative activity against human K562 cells after 48 hrs by cell titer-glo assay; type: functional, cell-based; details: K562, 48 h; procedure, shortened: as §1
# [7] = Therapeutic ratio, EC50 for human PBMC to EC50 for human 937 cells; details: human PBMC versus human 937 cells
# [8] = test system: Mus musculus; assay: Toxicity in FVB mouse assessed as mortality at 50 mg/kg, po administered 5 times per week for 2 weeks; type: organism-based; parameters: dose 50 mg/kg, route oral; details: in vivo, 336 h
# Procedure, shortened: (§2)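 8-week-old Fvb mice, SPF-housed in ventilated cages with acidified water, randomly assigned (n = 3 per group) to compound or solvent-only vehicle. Dosing was by oral gavage five times weekly for 2 weeks. Survival was monitored with body weight and blood counts during dosing, and deaths were also recorded during the month after treatment stopped.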
# [9] = test system: Mus musculus; assay: Toxicity in FVB mouse assessed as mortality at 50 mg/kg, po administered 5 times per week for 2 weeks measured up to 1 month; type: organism-based; parameters: dose 50 mg/kg, route oral; details: in vivo, 336 h; procedure, shortened: as §2
# [10] = test system: Mus musculus; assay: Toxicity in FVB mouse assessed as effect on number of platelets at 50 mg/kg, po administered 5 times per week for 2 weeks measured during test (reference value: 454 +/- 93 10^3/mm^3); type: organism-based; parameters: dose 50 mg/kg, route oral; details: in vivo, 336 h
# Procedure, shortened: (§3)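 8-week-old FVB mice were housed specific-pathogen-free and randomly assigned, n = 3 per group. They received 50 mg/kg compound or vehicle alone by oral gavage, five times weekly for 2 weeks. Body weight and survival were monitored. Differential blood counts came from nonlethal retro-orbital bleeds before study (J-5), during study (J5) and at end point (J12). Values are means ± spread for n = 3.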
# [11] = test system: Mus musculus; assay: Toxicity in FVB mouse assessed as effect on number of platelets at 50 mg/kg, po administered 5 times per week for 2 weeks (reference value: 514 +/- 42.8 10^3/mm^3); type: organism-based; parameters: dose 50 mg/kg, route oral; details: in vivo, 336 h; procedure, shortened: as §3
# [12] = test system: Mus musculus; assay: Toxicity in FVB mouse assessed as effect on mean platelet volume at 50 mg/kg, po administered 5 times per week for 2 weeks measured during test (reference value: 8.4 +/- 0.5 microm^3); type: organism-based; parameters: dose 50 mg/kg, route oral; details: in vivo, 336 h; procedure, shortened: as §3
# [13] = test system: Mus musculus; assay: Toxicity in FVB mouse assessed as effect on mean platelet volume at 50 mg/kg, po administered 5 times per week for 2 weeks (reference value: 8.8 +/- 0.1 microm^3); type: organism-based; parameters: dose 50 mg/kg, route oral; details: in vivo, 336 h; procedure, shortened: as §3
# [14] = test system: Mus musculus; assay: Toxicity in FVB mouse assessed as effect on number of RBC at 50 mg/kg, po administered 5 times per week for 2 weeks measured during test (reference value: 8.1 +/- 0.2 10^6/mm^3); type: organism-based; parameters: dose 50 mg/kg, route oral; details: in vivo, 336 h; procedure, shortened: as §3
# [15] = test system: Mus musculus; assay: Toxicity in FVB mouse assessed as effect on number of RBC at 50 mg/kg, po administered 5 times per week for 2 weeks (reference value: 7.7 +/- 0.1 10^6/mm^3); type: organism-based; parameters: dose 50 mg/kg, route oral; details: in vivo, 336 h; procedure, shortened: as §3
# [16] = test system: Mus musculus; assay: Toxicity in FVB mouse assessed as effect on mean cell volume of red cells at 50 mg/kg, po administered 5 times per week for 2 weeks measured during test (reference value: 43.7 +/- 0.4 microm^3); type: organism-based; parameters: dose 50 mg/kg, route oral; details: in vivo, 336 h; procedure, shortened: as §3
# [17] = test system: Mus musculus; assay: Toxicity in FVB mouse assessed as effect on number of WBC at 50 mg/kg, po administered 5 times per week for 2 weeks measured during test (reference value: 9.1 +/- 0.2 10^3/mm^3); type: organism-based; parameters: dose 50 mg/kg, route oral; details: in vivo, 336 h; procedure, shortened: as §3
# [18] = test system: Mus musculus; assay: Toxicity in FVB mouse assessed as effect on number of WBC at 50 mg/kg, po administered 5 times per week for 2 weeks (reference value: 9.1 +/- 0.2 10^3/mm^3); type: organism-based; parameters: dose 50 mg/kg, route oral; details: in vivo, 336 h; procedure, shortened: as §3
# [19] = test system: Mus musculus; assay: Toxicity in FVB mouse assessed as effect on hematocrit at 50 mg/kg, po administered 5 times per week for 2 weeks measured during test; type: organism-based; parameters: dose 50 mg/kg, route oral; details: in vivo, 336 h; procedure, shortened: as §3
# [20] = test system: Mus musculus; assay: Toxicity in FVB mouse assessed as effect on hematocrit at 50 mg/kg, po administered 5 times per week for 2 weeks; type: organism-based; parameters: dose 50 mg/kg, route oral; details: in vivo, 336 h; procedure, shortened: as §3
# [21] = test system: Mus musculus; assay: Toxicity in FVB mouse assessed as effect on body weight at 50 mg/kg, po administered 5 times per week for 2 weeks measured during test; type: organism-based; parameters: dose 50 mg/kg, route oral; details: in vivo, 336 h; procedure, shortened: as §3
# [22] = test system: Mus musculus; assay: Toxicity in FVB mouse assessed as effect on body weight at 50 mg/kg, po administered 5 times per week for 2 weeks; type: organism-based; parameters: dose 50 mg/kg, route oral; details: in vivo, 336 h; procedure, shortened: as §3
# [23] = target: Histone deacetylase 1 (Homo sapiens) (UniProt Q13547); assay: Inhibition of recombinant FLAG-tagged HDAC1 assessed as [3H]acetic acid release preincubated for 30 mins measured after 2 hrs by scintillation counting
# Procedure, shortened: (§4)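 FLAG-tagged HDAC1 or HDAC6 was immunopurified from stably expressing cell lines and washed in HDAC buffer (10 mM Tris-HCl pH 8.0, 10 mM NaCl, 10% glycerol). Enzyme was preincubated with inhibitor (1 µM) for 30 min at 4 °C, then given 20 000 cpm [3H]peracetylated H4 peptide for 2 h at 37 °C. The reaction was stopped with acetic acid/HCl, extracted into ethyl acetate, and released [3H]acetate counted by scintillation.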
# [24] = target: T1, Protein deacetylase HDAC6 (Homo sapiens) (UniProt Q9UBN7); assay: Inhibition of recombinant FLAG-tagged HDAC6 assessed as [3H]acetic acid release preincubated for 30 mins measured after 2 hrs by scintillation counting; procedure, shortened: as §4
# T1 sequence (whole entry): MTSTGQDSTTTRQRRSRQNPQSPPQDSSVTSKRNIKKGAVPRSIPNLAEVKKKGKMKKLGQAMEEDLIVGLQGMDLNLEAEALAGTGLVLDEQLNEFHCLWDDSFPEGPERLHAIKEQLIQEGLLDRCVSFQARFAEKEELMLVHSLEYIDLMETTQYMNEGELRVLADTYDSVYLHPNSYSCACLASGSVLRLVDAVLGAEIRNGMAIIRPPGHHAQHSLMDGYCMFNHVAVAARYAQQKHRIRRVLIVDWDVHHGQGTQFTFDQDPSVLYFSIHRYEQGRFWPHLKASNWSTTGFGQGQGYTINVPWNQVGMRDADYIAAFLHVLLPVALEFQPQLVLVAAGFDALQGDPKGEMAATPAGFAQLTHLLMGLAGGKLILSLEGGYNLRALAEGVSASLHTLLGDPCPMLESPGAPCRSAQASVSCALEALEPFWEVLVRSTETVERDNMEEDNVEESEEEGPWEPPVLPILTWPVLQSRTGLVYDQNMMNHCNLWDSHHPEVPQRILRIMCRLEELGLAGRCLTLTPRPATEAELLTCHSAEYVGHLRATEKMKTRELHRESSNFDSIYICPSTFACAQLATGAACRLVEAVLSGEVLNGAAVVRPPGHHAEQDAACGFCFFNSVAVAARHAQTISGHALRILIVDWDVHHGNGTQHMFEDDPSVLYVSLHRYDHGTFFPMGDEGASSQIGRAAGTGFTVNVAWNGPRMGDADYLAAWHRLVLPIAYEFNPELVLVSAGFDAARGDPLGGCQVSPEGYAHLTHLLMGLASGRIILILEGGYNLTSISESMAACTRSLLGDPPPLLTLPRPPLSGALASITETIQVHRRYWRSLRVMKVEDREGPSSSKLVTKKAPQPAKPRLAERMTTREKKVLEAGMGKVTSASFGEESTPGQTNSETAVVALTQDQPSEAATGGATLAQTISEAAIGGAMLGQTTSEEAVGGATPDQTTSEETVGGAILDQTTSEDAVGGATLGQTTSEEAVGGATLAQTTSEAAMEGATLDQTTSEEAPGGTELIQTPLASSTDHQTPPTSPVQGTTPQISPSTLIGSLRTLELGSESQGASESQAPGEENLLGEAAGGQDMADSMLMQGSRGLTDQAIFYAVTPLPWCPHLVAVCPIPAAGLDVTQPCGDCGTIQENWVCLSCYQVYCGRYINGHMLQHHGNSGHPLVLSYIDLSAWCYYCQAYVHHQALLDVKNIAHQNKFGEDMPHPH
# [25] = test system: Mus musculus; assay: Toxicity in FVB mouse assessed as effect on mean cell volume of red cells at 50 mg/kg, po administered 5 times per week for 2 weeks (reference value: 43.9 +/- 0.5 microm^3); details: in vivo, 336 h
# Sequence of Histone deacetylase 1 (Homo sapiens) (Q13547 whole entry): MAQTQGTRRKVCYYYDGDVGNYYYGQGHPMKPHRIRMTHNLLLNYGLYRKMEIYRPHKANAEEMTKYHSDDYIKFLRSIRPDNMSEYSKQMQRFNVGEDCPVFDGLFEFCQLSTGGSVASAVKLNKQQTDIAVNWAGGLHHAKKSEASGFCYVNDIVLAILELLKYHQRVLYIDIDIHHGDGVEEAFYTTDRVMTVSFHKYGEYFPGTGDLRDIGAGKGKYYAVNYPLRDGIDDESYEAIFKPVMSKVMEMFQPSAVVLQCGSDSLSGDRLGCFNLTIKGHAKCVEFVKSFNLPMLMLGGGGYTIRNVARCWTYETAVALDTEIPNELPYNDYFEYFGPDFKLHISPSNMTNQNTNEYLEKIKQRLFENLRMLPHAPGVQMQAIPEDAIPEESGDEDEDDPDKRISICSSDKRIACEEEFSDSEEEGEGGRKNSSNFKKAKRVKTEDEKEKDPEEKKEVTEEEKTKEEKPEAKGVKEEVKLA
smiles,measurement,setting,value
O=C(CCCCCCC(=O)Nc1ccc(I)cc1)NO,EC50,[1],1100 nM
same,EC50,[2],950 nM
same,EC50,[3],120 nM
same,EC50,[4],240 nM
same,EC50,[5],850 nM
same,EC50,[6],1300 nM
same,selectivity ratio,[7],30
same,Activity,[8],Non-toxic
same,Activity,[9],Non-toxic
same,Activity,[10],478.3 10^3/mm3
same,Activity,[11],537 10^3/mm3
same,Activity,[12],8.6 um3
same,Activity,[13],8.7 um3
same,Activity,[14],8.02 10^6/mm3
same,Activity,[15],6.9 10^6/mm3
same,Activity,[16],43.9 um3
same,Activity,[17],7.5 10^3/mm3
same,Activity,[18],7.5 10^3/mm3
same,Activity,[19],35.2%
same,Activity,[20],30.2%
same,Activity,[21],99.7%
same,Activity,[22],97.8%
same,Activity,[23],Active
same,Activity,[24],Active
same,Activity,[25],43.7 um3
